Where only a bound is given, the exact number is not on record here.

The species entered for the first experiment is Mus musculus. As to the kind of experiment: Evaluated for the inhibitory activity of (Nitric Oxide)NO production induced by interferon-gamma (IFN-gamma) in mouse macrophages( toxic to cells above 1 uM and is not active below 1 uM); Toxic. The class given is functional, cell-based.
The IC50 is the midpoint of a concentration-inhibition curve. High values mean weaker potency, low ones greater potency. As to `C[C@@H]1CC[C@]2(C(=O)O)CC[C@]3(C)C(=CC[C@@H]4[C@@]5(C)CC[C@H](O)C(C)(C)[C@@H]5CC[C@]43C)C2[C@H]1C` (stereo partly specified), the IC50 entry is on record as “Toxic”. For `COC(=O)C1=C[C@]2(C)C3=CC(=O)C4C5CC(C)(C)CC[C@]5(C(=O)OC)CC[C@@]4(C)[C@]3(C)CC[C@H]2C(C)(C)C1=O` (stereo partly specified), the IC50 result is given as “Toxic”.

The species named for a further experiment is Mus musculus. Nature of the experiment: Evaluated for the inhibitory activity of (Nitric Oxide)NO production induced by interferon-gamma (IFN-gamma) in mouse macrophages(toxic to cells above 1 uM and is not active below 1 uM); Toxic. Format: functional, cell-based.
Regarding `COC(=O)[C@]12CCC(C)(C)CC1C1=CC[C@@H]3[C@@]4(C)C=C(C=O)C(=O)C(C)(C)[C@@H]4CC[C@@]3(C)[C@]1(C)CC2` (stereo partly specified), the half-maximal inhibitory concentration (IC50) entry was “Toxic”.

For another experiment, the species on record is Mus musculus. As to the kind of experiment: Inhibition of nitric oxide (NO) production induced by interferon-gamma (IFN-gamma) in mouse macrophages. The class given is functional. In short, it runs like this: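 Primary peritoneal macrophages from female CD-1 mice (5–10 weeks), harvested four days after i.p. injection of 4% thioglycollate broth. Seeded at 2 × 10^5 cells/well and incubated 48 h with 20 ng/mL recombinant mouse IFN-γ plus compound in DMSO (final ≤0.1%), with DMSO controls. Nitrite in supernatant measured by Griess reaction at 550 nm in triplicate against sodium nitrite standard curve. IC50 is the average of two experiments.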
The compound `COC(=O)[C@]12CCC(C)(C)CC1C1=CC(=O)[C@@H]3[C@@]4(C)C=CC(=O)C(C)(C)[C@@H]4CC[C@@]3(C)[C@]1(C)CC2` (stereo partly specified) showed a 50% inhibitory concentration (IC50) of 2800 nM. On the same count and under the same terms, the value for `COC(=O)[C@]12CC[C@@H](C)[C@H](C)C1C1=CC(=O)[C@@H]3[C@@]4(C)C=C(C#N)C(=O)C(C)(C)[C@@H]4CC[C@@]3(C)[C@]1(C)CC2` (stereo partly specified) was 100 nM; that for `COC(=O)[C@]12CCC(C)(C)CC1C1C(=O)C=C3[C@@]4(C)C=C(C=O)C(=O)C(C)(C)[C@@H]4CC[C@@]3(C)[C@]1(C)CC2` (stereo partly specified) was 100 nM; that for `COC(=O)[C@]12CCC(C)(C)CC1C1=CC[C@@H]3[C@@]4(C)C=CC(=O)C(C)(C)[C@@H]4CC[C@@]3(C)[C@]1(C)CC2` (stereo partly specified) was 31000 nM.

`COC(=O)[C@]12CCC(C)(C)CC1C1C(=O)C=C3[C@@]4(C)C=CC(=O)C(C)(C)[C@@H]4CC[C@@]3(C)[C@]1(C)CC2` (stereo partly specified): the IC50 is 700 nM. Still for that read-out and setting: under `CC(=O)OC[C@]12CCC(C)(C)CC1C1=CC(=O)[C@@H]3[C@@]4(C)C=CC(=O)C(C)(C)[C@@H]4CC[C@@]3(C)[C@]1(C)CC2` (stereo partly specified) stands > 40000 nM. On the same count and under the same terms, under `C[C@@H]1CC[C@]2(C(=O)O)CC[C@]3(C)C(=CC(=O)[C@@H]4[C@@]5(C)C=C(C#N)C(=O)C(C)(C)[C@@H]5CC[C@]43C)C2[C@H]1C` (stereo partly specified) stands 800 nM; under `COC(=O)[C@]12CCC(C)(C)CC1C1C(=O)C=C3[C@@]4(C)C=C(C(N)=O)C(=O)C(C)(C)[C@@H]4CC[C@@]3(C)[C@]1(C)CC2` (stereo partly specified), 100 nM; under `COC(=O)[C@]12CC[C@@H](C)[C@H](C)C1C1=CC(=O)[C@@H]3[C@@]4(C)C=CC(=O)C(C)(C)[C@@H]4CC[C@@]3(C)[C@]1(C)CC2` (stereo partly specified), 8900 nM.

Regarding `CC1(C)CC[C@]2(C=O)CC[C@]3(C)C(=CC(=O)[C@@H]4[C@@]5(C)C=CC(=O)C(C)(C)[C@@H]5CC[C@]43C)C2C1` (stereo partly specified), the IC50 amounted to 3800 nM.

In turn, `COC(=O)[C@]12CCC(C)(C)CC1C1C(=O)C[C@@H]3[C@@]4(C)C=CC(=O)C(C)(C)[C@@H]4CC[C@@]3(C)[C@]1(C)CC2` (stereo partly specified) returned a concentration for half-maximal inhibition (IC50) of 14000 nM. Compound `CC1(C)CC[C@]2(C(=O)O)CC[C@]3(C)C(=CC(=O)[C@@H]4[C@@]5(C)C=CC(=O)C(C)(C)[C@@H]5CC[C@]43C)C2C1` (stereo partly specified) registered an IC50 of 1100 nM.

With `CC1(C)CC[C@]2(CO)CC[C@]3(C)C(=CC(=O)[C@@H]4[C@@]5(C)C=CC(=O)C(C)(C)[C@@H]5CC[C@]43C)C2C1` (stereo partly specified), half-maximal inhibition (IC50) was put at 3000 nM.

Source of the values: ChEMBL document CHEMBL1133509, “Synthetic oleanane and ursane triterpenoids with modified rings A and C: a series of highly active inhibitors of nitric oxide production in mouse macrophages” (J Med Chem, 2000).
